Compound activity deposited in PubChem BioAssay by The Scripps Research Institute Molecular Screening Center.
TAAR1 antagonist: human TAAR1 antagonism | inhibition, % at 3 µM | 1.5% of 360,000 active | CHO RD-HGA16 TAAR1, Fluo-8 calcium fluorescence, antagonist;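 active = inhibition above a per-plate cutoff, the mean inhibition of test compounds on that plate plus 3 SD, cut at about 49% in these data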
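test system = CHO RD-HGA16 cells bearing hTAAR1 | replication = singlicate | controls = DMSO-only wells and EC80 β-PEA-stimulated wells | reagent = EC80 β-phenethylamine stimulus | read-out basis = percent inhibition of PEA-evoked calcium signal, max/basal emission ratio | schedule = seeding 17-24 h prior, 75-min 37 °C, 30-min RT dye loading | signal = kinetic Fluo-8 calcium fluorescence measurement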
OX1R antag-1: blocks the human orexin 1 receptor | OX1R-expressing cells, FRET antagonist read-out | AID 485270 | inhibition, % at 6.6 µM | O43613 | 1.8% of 330,000 active; in the data active = inhibition mostly above about 38%, no sharp cut-off; inactive = mostly below about 40%
Target sequence (O43613 whole entry, looked up): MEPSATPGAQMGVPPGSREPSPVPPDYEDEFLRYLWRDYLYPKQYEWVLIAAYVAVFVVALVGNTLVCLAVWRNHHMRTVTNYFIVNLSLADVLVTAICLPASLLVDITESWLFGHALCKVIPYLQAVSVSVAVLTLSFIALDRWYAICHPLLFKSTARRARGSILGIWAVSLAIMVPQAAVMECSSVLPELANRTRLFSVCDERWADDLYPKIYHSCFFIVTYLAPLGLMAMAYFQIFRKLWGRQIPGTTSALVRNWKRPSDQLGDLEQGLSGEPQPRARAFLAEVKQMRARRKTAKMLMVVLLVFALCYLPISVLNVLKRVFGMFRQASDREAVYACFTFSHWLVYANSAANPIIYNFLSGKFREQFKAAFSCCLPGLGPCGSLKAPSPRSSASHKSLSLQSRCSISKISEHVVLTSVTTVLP
TAAR1 ag: human TAAR1 agonism; Q96RJ0; CHO RD-HGA16 TAAR1, Fluo-8 calcium fluorescence; vehicle wells 0%, saturating PEA agonist 100%; activation, % at 3 µM; 0.99% of 360,000 active; AID 624467;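 active = activation above the mean activation of all test compounds in the run plus 3 SD, cut at about 38% in these data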
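Assay system: CHO-derived RD-HGA16 cells with stable Gα16 and human TAAR1; timing: 17-24 h seeding, 75 min 37 °C dye, 30 min RT; read-out: % activation from peak over basal fluorescence ratio, DMSO-to-PEA scaled; measured by: kinetic Fluo-8 calcium fluorescence; benchmarks: low control DMSO, high control PEA (EC100); doses: 3 µM single concentration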
GPR7 antag: blocks human GPR7 receptor signaling; AID 1861; P48145; GPR7-expressing cells, fluorescence antagonist assay; inhibition, % at 4.4 µM; 1.1% of 290,000 active; in the data active = inhibition above about 16%, passing the limit was not always enough;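 note: cells stimulated with the agonist NPW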
OX1R antag-2: human HCRTR1 antagonism. O43613. CHO/OX1R cells, Fluo-8 calcium fluorescence, orexin A. inhibition, % at 5 µM. 0.43% of 330,000 active. AID 434989;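 active = inhibition above its plate's threshold, mean inhibition of all tested compounds on the plate plus 3 SD, cut at about 37% in these data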
CHO parental Ca: signal in parental CHO cells, OX1R antagonist counter-screen. 0.63% of 330,000 active. inhibition, % at 5.6 µM. parental CHO-K1, ATP-induced calcium, Fluo-8 fluorescence;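 active = inhibition above that plate's mean sample inhibition plus 3 SD, cut at about 26% in these data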
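Measured by: calcium-sensitive Fluo-8 fluorescence / Test system: CHO parental line / Controls: ATP-challenged DMSO wells low, unchallenged DMSO wells high / Measure: % inhibition / Compound: single nominal dose of 5.6 µM per compound / Replicates: single well per compound, no replicates / Reagent: ATP as calcium-mobilizing challenge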
GPR7 antag cf: human GPR7 antagonism, confirmation assay. shares compounds with GPR7 antag. inhibition, % at 4.4 µM. 52% of 2,400 active. GPR7-expressing cells, calcium fluorescence antagonist mode; in the data active = inhibition above about 24%;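 note: stimulated with the GPR7 agonist NPW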
MCHR1 antagonist: counter-screen for GPR7 antagonists: antagonists of human MCHR1; inhibition, % at 4.4 µM; shares compounds with GPR7 antag; MCHR1-expressing cells, fluorescence antagonist assay; 62% of 2,400 active; AID 2148; in the data active = inhibition above about 22%
Hits are given with their value; n = inactive; x = not tested or not shown. An excerpt weighted towards active compounds, which were near 4.5% of everything screened.

SMILES	TAAR1 antagonist	OX1R antag-1	TAAR1 ag	GPR7 antag	OX1R antag-2	CHO parental Ca	GPR7 antag cf	MCHR1 antagonist
Cn1cc([N+](=O)[O-])c(C(=O)Nc2ccc(C3CCCCC3)cc2)n1	n	n	n	n	n	n	x	x
Cc1ccccc1OCCNc1cc(N2CC(C)NC(C)C2)ccc1[N+](=O)[O-] (stereo unspecified)	n	n	49	39	n	n	53	67
CCOC(=O)C1=CN(Cc2ccco2)S(=O)(=O)NC1c1ccc(F)c(Cl)c1 (stereo unspecified)	n	n	n	x	n	n	x	x
CCN(CC)c1ccc2cc(-c3nc4ccccc4[nH]3)c(=O)oc2c1	x	81	x	28	113	80	81	89
Cc1ccc2[nH]c3c(N4CCCCCC4)ncnc3c2c1	x	x	x	n	x	x	x	x
COc1ccc(-c2ccc3c(n2)CCCN3Cc2ccccc2C(F)(F)F)cc1	n	x	n	x	x	x	x	x
Cc1ccc(C(=O)C[n+]2cc(-c3ccc(C)cc3)n3c2CCCCC3)cc1	n	n	n	60	n	n	32	50
O=C(c1ccccc1)N(Cc1cccc(Br)c1)C1CCS(=O)(=O)C1 (stereo unspecified)	n	n	n	35	n	n	n	n
O=C(Nc1ccccc1-c1ccccc1)c1ccc(Cl)c([N+](=O)[O-])c1	n	n	n	n	n	n	x	x
COc1cccc(OC)c1C(=O)Nc1ccccc1C(=O)N1CCCC1	n	x	n	n	x	x	x	x
CC(C)(C)c1ccc(C(=O)N2CCC(C(=O)c3ccccc3)CC2)cc1	n	n	n	41	n	n	39	38
CC(C)C(=O)N1CCN(c2ccccc2NC(=O)c2ccc([N+](=O)[O-])o2)CC1	n	61	n	35	n	n	28	n
Cc1c(NS(=O)(=O)c2cccs2)cccc1-c1nc2cccnc2s1	n	n	n	n	n	n	x	x
CC1(C)NC(=O)N(CC(=O)Nc2cc(S(=O)(=O)N3CCOCC3)ccc2N2CCOCC2)C1=O	x	n	x	27	n	n	n	n
COC(=O)c1cc(NC(=O)c2ccc(-c3ccccc3)cc2)ccc1Cl	n	n	n	n	n	n	x	x
CCOC(=O)c1ccc(NC(=S)N2CCN(C)CC2)cc1	n	n	n	n	n	n	x	x
CC(C)c1ccc(N2C(=NC(=O)C3CC3)SC3CS(=O)(=O)CC32)cc1 (stereo unspecified)	n	n	n	n	n	n	x	x
O=C(COC(=O)c1cc([N+](=O)[O-])ccc1N1CCOCC1)Nc1cccc(F)c1	n	71	n	35	n	n	n	24
Cc1cc(NC(=O)CCSc2nc(-c3ccco3)cc(C(F)(F)F)n2)no1	n	n	n	n	n	n	x	x
CN(C1CCCCC1)S(=O)(=O)c1ccc(C(=O)N2CCN(c3nc4ccccc4s3)CC2)cc1	n	n	n	22	n	n	n	44
CCOC(=O)c1cncc(C#CCO)c1	n	n	n	n	n	n	x	x
O=C(COc1ccccc1F)Nc1ccc(S(=O)(=O)N2CCCC2)cc1	n	n	n	x	n	n	x	x
CCOC(=O)C1(Cc2cccc(OC)c2)CCCN(S(=O)(=O)CC)C1 (stereo unspecified)	n	n	n	27	n	n	n	n
CCc1ccc(/C=C2/Sc3ccccc3N(CC(=O)NCCCOC)C2=O)cc1	x	n	x	n	n	n	x	x
Fc1ccc(CNCCC(Cc2ccccc2)c2ccco2)cc1 (stereo unspecified)	n	n	n	29	n	n	44	40
SMILES	TAAR1 antagonist	OX1R antag-1	TAAR1 ag	GPR7 antag	OX1R antag-2	CHO parental Ca	GPR7 antag cf	MCHR1 antagonist
COc1ccc2nc(NC(=O)Nc3ccccc3)sc2c1	n	n	n	n	n	n	x	x
NS(=O)(=O)c1cc(C(=O)OCC(=O)c2ccccc2)c(Cl)cc1Cl	n	n	n	21.8	n	n	n	n
CC(C)(C)OC(=O)[C@H](Cc1ccccc1)NC(=O)c1nc[nH]c1C(=O)NCCCCCN	n	n	n	x	n	n	x	x
O=C(Nc1cccnc1)Nc1cc(Cl)cc(Cl)c1	n	n	n	n	n	n	x	x
Cc1ccc(S(=O)(=O)NCCc2ccccc2)cc1	n	n	n	n	n	n	x	x
COc1cccc(N(C(=O)CCl)C(C(=O)NCCc2ccccc2)c2cccs2)c1 (stereo unspecified)	n	n	n	n	n	n	x	x
COc1cc2c3c(c1)C(C)=CC(C)(C)N3C(=O)C2=O	n	n	n	27.5	n	n	n	22.9
Cc1ccc(OCC(O)Cn2c(=N)n(Cc3ccccc3)c3ccccc32)cc1 (stereo unspecified)	n	n	n	32.8	n	n	36.9	61.0
COc1cccc(C2c3[nH]c4ccccc4c3CCN2C(=O)c2ccccc2F)c1OC (stereo unspecified)	n	n	n	37	n	n	27	35
COc1ccc(-c2nnc(Nc3ccc(CC(N)=O)cc3)c3ccccc23)cc1	n	n	n	n	n	n	x	x
COc1ccccc1-c1nnc2sc(COc3ccc(F)cc3)nn12	n	n	n	42	n	n	n	52
Cc1ccc(CCNC(=O)C2CC(=O)N(C3CCCCC3)C2)cc1 (stereo unspecified)	n	n	n	28	n	n	n	n
Cc1cc(C(C)(C)C)cc(C)c1Cn1c2[n+](c3ccc(C(F)(F)F)cc31)CCCCC2	n	n	n	33	n	n	29	32
O=C(COc1ccc(Cl)cc1)NCCNc1ccc([N+](=O)[O-])cc1	n	n	n	52	n	n	49	51
Cc1ccc(C(=O)NCc2ccc3c(c2)OCO3)o1	n	n	n	28	n	n	n	n
O=C(Nc1cccc(F)c1)Nc1cccc(Cl)c1	n	n	n	34	n	n	40	55
Cc1ccc(S(=O)(=O)N2CCN(C(=O)c3c(-c4ccccc4)noc3C)CC2)c(C)c1	n	n	n	n	n	n	x	x
COc1cccc(N2CCc3c(C)nc4ccc(Cl)cc4c32)c1	n	x	n	35.6	x	x	33.4	33.8
O=C(CCN(CCO)Cc1ccccc1)Nc1ccc(Br)cc1	n	n	n	24.1	n	n	23.8	n
O=S(=O)(NC1c2cccc3cccc(c23)C1N1CCNCC1)c1ccc(Cl)cc1 (stereo unspecified)	n	n	n	49	n	n	48	47
Cc1ccc(S(=O)(=O)N(CC(=O)N2CCCCC2)c2cccc(C)c2)cc1	n	n	n	n	n	n	x	x
Cc1cc(C)cc(NC(=O)C2CCN(S(=O)(=O)c3ccc4c(c3)NC(=O)C(C)S4)CC2)c1 (stereo unspecified)	n	n	n	30.0	n	n	25.4	45.6
O=C(NCCC(=O)N1CCN(S(=O)(=O)c2ccccc2Cl)CC1)Nc1ccccc1	n	n	n	x	n	n	x	x
Cc1cc(F)ccc1S(=O)(=O)N1CCCOC1CNC(=O)C(=O)NCCc1ccccc1 (stereo unspecified)	n	n	n	n	n	n	x	x
